M1 PAM: human CHRM1 positive allosteric modulation; CHO-K1 hM1, Fluo-8 calcium fluorescence, ACh EC20; 0% = ACh EC20, 100% = maximal ACh; activation, % at 3 µM; 360,000 tested, 0.088% active; in the data active = activation above about 19%, passing the limit was not always enough
Target sequence (P11229 whole entry, looked up): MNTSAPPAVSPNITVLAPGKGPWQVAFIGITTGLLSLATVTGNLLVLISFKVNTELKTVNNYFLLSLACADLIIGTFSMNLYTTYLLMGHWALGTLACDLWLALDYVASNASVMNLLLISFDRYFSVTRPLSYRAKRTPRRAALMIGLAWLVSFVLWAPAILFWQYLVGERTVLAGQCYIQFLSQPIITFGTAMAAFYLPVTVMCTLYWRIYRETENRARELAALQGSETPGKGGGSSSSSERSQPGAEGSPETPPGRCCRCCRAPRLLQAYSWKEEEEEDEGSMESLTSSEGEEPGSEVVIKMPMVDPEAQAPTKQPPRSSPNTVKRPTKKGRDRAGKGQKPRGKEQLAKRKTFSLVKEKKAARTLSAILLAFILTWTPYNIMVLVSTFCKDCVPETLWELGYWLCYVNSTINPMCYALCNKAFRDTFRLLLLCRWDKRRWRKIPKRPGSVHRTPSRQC
CHRM1 agonist: human M1 muscarinic receptor agonism. P11229. activation, % at 3 µM. AID 588814. 360,000 tested, 0.33% active. CHO-K1 hM1, Fluo-8 calcium fluorescence, agonist mode; 0% DMSO, 100% acetylcholine EC100;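 active = activation above the run's mean compound activation plus 3 SD, cut at about 16% in these data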;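 also: peak over basal fluorescence ratio within a 140 s kinetic read after compound addition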
CHRM5 PAM: CHRM5 positive allosteric modulation; P08912; CHO-K1 hM5, Fluo-8 calcium, ACh EC20 PAM; 0% = ACh EC20, 100% = ACh EC100; 360,000 tested, 0.3% active; AID 624038; activation, % at 3 µM;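 active = activation above the run cutoff, the mean activation of all test compounds plus 3 SD, cut at about 18% in these data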
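Replicates: One well per compound, no replicates | System: Human M5 receptor in CHO-K1 cells | Benchmarks: Low control EC20 acetylcholine (0%), high control EC100 acetylcholine (100%) | Probe or stimulus: Acetylcholine, EC20 level | Times: Fluo-8 loading 80 min at 37 °C plus 30 min room temperature | Signal: Intracellular calcium via Fluo-8 fluorescence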
CHRM1 antagonist: antagonists of human M1 muscarinic receptor; P11229; CHO-K1 hM1, Fluo-8 calcium fluorescence, ACh EC80 antagonist; inhibition, % at 3 µM; 360,000 tested, 1.3% active; AID 588852;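 active = percent inhibition above its own plate's cutoff, namely the mean of that plate's compound wells plus 3 SD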;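 also: peak over basal fluorescence ratio during 140 s after agonist addition; 0% = ACh EC80 plus DMSO and 100% = DMSO alone without agonist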
M5 antag: antagonists of human muscarinic M5 receptor (CHRM5) | inhibition, % at 3 µM | AID 624040 | CHO-hM5 cells, Fluo-8 calcium fluorescence, ACh EC80 | 360,000 tested, 0.59% active | P08912;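 active = inhibition above a per-plate cutoff, the mean of that plate's test compounds plus 3 SD, cut at about 27% in these data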;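 also: 0% = acetylcholine EC80 with DMSO and 100% = DMSO without agonist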
M5 ag: CHRM5 agonism in calcium assay; activation, % at 3 µM; 360,000 tested, 0.19% active; P08912; CHO-K1 hM5 cells, Fluo-8 calcium fluorescence; 0% DMSO wells, 100% maximal acetylcholine response;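 active = activation above the run's mean over test compounds plus 3 SD, cut at about 23% in these data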;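 also: signal is peak over basal fluorescence ratio across the kinetic read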
The depositor's hits bear a star. Most compounds without a hit are left out; they make up all but 2% or so of the library.

CCC(O)(C#CCN1CCCCC1)CC was read as M1 PAM -6, CHRM1 agonist -14, CHRM5 PAM -4, CHRM1 antagonist 3, M5 antag 6 and M5 ag -8.
`C(=C\c1ccccc1)/CN1CCN(C(c2ccccc2)c2nnnn2-c2ccc3c(c2)OCCO3)CC1` (centres undefined) gave M1 PAM -25, CHRM1 agonist -7, CHRM5 PAM -22, CHRM1 antagonist 95*, M5 antag 75* and M5 ag -8.
CCNC(=S)NC1CC2CCCC(C1)N2Cc1ccc(C)cc1 (centres undefined) was read as M1 PAM -29, CHRM1 agonist -8, CHRM5 PAM -16, CHRM1 antagonist 69*, M5 antag -16 and M5 ag -22.
Screening O=C(CCl)N1c2ccccc2Oc2ccc3ccccc3c21 returned M1 PAM -6, CHRM1 agonist 5, CHRM5 PAM -10, CHRM1 antagonist 14, M5 antag 23 and M5 ag 38*.
`C(=C\c1ccccc1)/CN1CCN(C(c2nnnn2C2CCCCC2)C2CC2)CC1` (centres undefined) gave M1 PAM -12, CHRM1 agonist -5, CHRM5 PAM -14, CHRM1 antagonist -12, M5 antag 5 and M5 ag -7.
For O=C1NC[C@H](c2ccccc2)OC(=O)[C@H](Cc2ccc(F)cc2)CC/C=C/C[C@H]1CC(=O)N(CCO)Cc1ccccc1 the results were M1 PAM -5, CHRM1 agonist 0, CHRM5 PAM -28, CHRM1 antagonist 20, M5 antag 22 and M5 ag 2.
`Cc1ccc(NC(=O)CCNC(=O)c2ccco2)cc1F` gave M1 PAM 0, CHRM1 agonist -6, CHRM5 PAM -1, CHRM1 antagonist 3, M5 antag 13 and M5 ag -2.
COc1ccc(S(=O)(=O)N(CC(=O)Nc2ccc3c(c2)OCO3)c2ccccc2OC)cc1 was read as M1 PAM -9, CHRM1 agonist 0, CHRM5 PAM -16, CHRM1 antagonist 31*, M5 antag 15 and M5 ag 1.
`Cc1cc(C(=O)CN2C(=O)NC(C)(c3ccc(F)c(F)c3)C2=O)c(C)n1C1CC1` (centres undefined) gave M1 PAM 5, CHRM1 agonist 22*, CHRM5 PAM -2, CHRM1 antagonist -7, M5 antag 1 and M5 ag 22.
CNc1cc(-c2ccc(O)cc2C)ncn1 was read as M1 PAM -4, CHRM1 agonist 0, CHRM5 PAM -10, CHRM1 antagonist 5, M5 antag 2 and M5 ag 2.
Cn1c2c(c(=O)n(C)c1=O)C(C(F)(F)F)(C(F)(F)F)N=C(c1ccc(Cl)cc1)N2 was read as M1 PAM -9, CHRM1 agonist 5, CHRM5 PAM -14, CHRM1 antagonist 24*, M5 antag 21 and M5 ag 5.
CCN(CC)CCOC(=O)c1ccccc1Br was read as M1 PAM -29, CHRM1 agonist -16, CHRM5 PAM -8, CHRM1 antagonist 10, M5 antag 10 and M5 ag -9.
CCOC(=O)N1CCN(C(=O)c2ccc(CS(=O)c3cccc(C)c3)o2)CC1 (centres undefined) was read as M1 PAM 7, CHRM1 agonist -1, CHRM5 PAM 1, CHRM1 antagonist -13, M5 antag 7 and M5 ag 1.
For COc1ccc(N2CCN(C(CNC(C)=O)c3ccc4c(c3)OCO4)CC2)cc1 (centres undefined) the results were M1 PAM 15, CHRM1 agonist 1, CHRM5 PAM 0, CHRM1 antagonist -5, M5 antag 3 and M5 ag -7.
C=CC(O)(C#CCN(CC)CC)c1ccccc1 (centres undefined) was read as M1 PAM -18, CHRM1 agonist -4, CHRM5 PAM -23, CHRM1 antagonist 38*, M5 antag 15 and M5 ag -6.
COC(=O)c1ccc(CN2CCCC(C(=O)Nc3ccc(-c4ccn[nH]4)cc3)C2)cc1 (centres undefined) was read as M1 PAM -8, CHRM1 agonist 36*, CHRM5 PAM -8, CHRM1 antagonist 12, M5 antag 10 and M5 ag -2.
`CCN(CC)C(=O)Cn1cc(C(=O)C(=O)Nc2ccc3c(c2)OCO3)c2ccccc21` gave M1 PAM -7, CHRM1 agonist -2, CHRM5 PAM 0, CHRM1 antagonist 5, M5 antag -5 and M5 ag 0.
For N#CC(OC(=O)c1ccccc1)c1ccccc1 (centres undefined) the results were M1 PAM 8, CHRM1 agonist -7, CHRM5 PAM 1, CHRM1 antagonist -12, M5 antag 0 and M5 ag -3.
For NC(Cc1ccc(C(F)(F)F)cc1)c1csc(Nc2ccc(C(=O)c3ccccc3)cc2)n1 (centres undefined) the results were M1 PAM 9, CHRM1 agonist 1, CHRM5 PAM 13, CHRM1 antagonist 4, M5 antag -10 and M5 ag 6.
O=C(CNC(=O)c1nc[nH]c1C(=O)NCc1ccccc1)OCc1ccccc1 was read as M1 PAM -19, CHRM1 agonist -3, CHRM5 PAM -36, CHRM1 antagonist 38*, M5 antag 18 and M5 ag 0.
`Cc1nc2ccc(C(=O)N(C)Cc3ccco3)cn2c1N(C)C(=O)CCc1ccccc1` gave M1 PAM 3, CHRM1 agonist -3, CHRM5 PAM -2, CHRM1 antagonist -9, M5 antag 16 and M5 ag -1.
`CC1c2cc3c(cc2CCN1C(=O)c1ccc(C(F)(F)F)cc1)OCCCO3` (centres undefined) gave M1 PAM -23, CHRM1 agonist -5, CHRM5 PAM -10, CHRM1 antagonist 34*, M5 antag -5 and M5 ag -4.
For O=C1c2ccccc2C(=O)N1CC(=O)N1c2ccccc2Sc2ccc(C(F)(F)F)cc21 the results were M1 PAM 2, CHRM1 agonist -1, CHRM5 PAM 7, CHRM1 antagonist 1, M5 antag 1 and M5 ag 0.
CC1(C(=O)NS(=O)(=O)c2ccc(Cl)s2)CCN1C(=O)C1(c2ccccc2)CCCC1 (centres undefined) was read as M1 PAM 14, CHRM1 agonist -1, CHRM5 PAM -3, CHRM1 antagonist -7, M5 antag 4 and M5 ag -1.
For COc1cccc(C(CNC(=O)C(c2ccccc2)c2ccccc2)N(C)C)c1 (centres undefined) the results were M1 PAM -33, CHRM1 agonist -12, CHRM5 PAM -13, CHRM1 antagonist 55*, M5 antag 19 and M5 ag -7.
